Results: ChEMBL document CHEMBL4145631, “Riluzole-Triazole Hybrids as Novel Chemical Probes for Neuroprotection in Amyotrophic Lateral Sclerosis” (ACS Med Chem Lett, 2018)
Active and inactive are the calls of the source. How the calls were made is not given here.

Assays:
Cortical neurone [1] = assay: Neuroprotective activity against kainate-induced cell death in mouse primary cortical neurons by cell counting method; assay type: functional, cell-based
Mus musculus [2] = species on record: Mus musculus; assay: Neuroprotective activity against kainate-induced cell death in mouse primary motor neurons by MTT assay; assay type: functional
Cortical neurone [3] = assay: Neuroprotective activity against kainate-induced cell damage in mouse primary cortical neurons assessed as reversal of kainate-induced reduction in calcium flux by fura-2-AM dye based fluorescence assay; assay type: functional
Summary of the method: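 Mouse primary cortical neurons loaded with fura-2AM for 45 min, washed, then depolarized with 10 mM KCl to drive Ca2+ entry through voltage-gated calcium channels. Flux read on a plate-based system.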

Cortical neurone [4] = assay: Neuroprotective activity against kainate-induced cell damage in mouse primary cortical neurons assessed as reduction in kainate-induced neurofilament loss by measuring increase in MAPK level at 1 uM pretreated followed by kainate challenge measured after 18 hrs by fluorescence assay; assay type: functional, cell-based; conditions: in the assay text read “MAP2” for “MAPK”
Summary of the method: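 Mouse primary cortical neurons cultured as previously described; dendritic processes stained with anti-MAP2 antibody. Cell-profile perimeter measured by image analysis, each condition normalized to kainate-only.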

Cortical neurone [5] = assay: Neuroprotective activity against kainate-induced cell death in mouse primary cortical neurons by MTT assay; assay type: functional, cell-based
Mus musculus [6] = species on record: Mus musculus; assay: Neuroprotective activity against kainate-induced cell death in mouse primary motor neurons by caspase activation method; assay type: functional
Mus musculus [7] = species on record: Mus musculus; assay: Neuroprotective activity against kainate-induced cell death in mouse primary motor neurons by cell counting method; assay type: functional
Cortical neurone [8] = assay: Neuroprotective activity against kainate-induced cell death in mouse primary cortical neurons by caspase activation method; assay type: functional, cell-based

`Cc1cccc(-c2cn(CCn3c(=N)sc4cc(OC(F)(F)F)ccc43)nn2)c1` was tested, and the Activity (Cortical neurone [1]) was “inactive”, the Activity (Mus musculus [2]) was “inactive” and the Activity (Cortical neurone [3]) was “Active”. For the same molecule, the Activity (Cortical neurone [4]) was “inactive”, the Activity (Cortical neurone [5]) was “inactive” and the Activity (Mus musculus [6]) was “inactive”. For the same molecule, the Activity (Mus musculus [7]) was “inactive” and the Activity (Cortical neurone [8]) was “inactive”.

`N=c1sc2cc(OC(F)(F)F)ccc2n1CCn1cc(C2CCCCC2)nn1` was tested, and the Activity (Cortical neurone [1]) was “inactive”, the Activity (Mus musculus [2]) was “inactive” and the Activity (Cortical neurone [3]) was “Active”. For the same molecule, the Activity (Cortical neurone [4]) was “inactive”, the Activity (Cortical neurone [5]) was “inactive” and the Activity (Mus musculus [6]) was “inactive”. For the same molecule, the Activity (Mus musculus [7]) was “inactive” and the Activity (Cortical neurone [8]) was “inactive”.

For `CN(C)c1ccc(-c2cn(CCn3c(=N)sc4cc(OC(F)(F)F)ccc43)nn2)cc1`, the Activity (Cortical neurone [1]) was “inactive”, the Activity (Mus musculus [2]) was “inactive” and the Activity (Cortical neurone [3]) was “Active”. The Activity (Cortical neurone [4]) was “inactive”, the Activity (Cortical neurone [5]) was “inactive” and the Activity (Mus musculus [6]) was “inactive”. For the same molecule, the Activity (Mus musculus [7]) was “inactive” and the Activity (Cortical neurone [8]) was “inactive”.

For `N=c1sc2cc(OC(F)(F)F)ccc2n1CCn1cc(-c2ccc(C(F)(F)F)cc2)nn1`, the Activity (Cortical neurone [1]) was “inactive”, the Activity (Mus musculus [2]) was “inactive” and the Activity (Cortical neurone [3]) was “Active”. The Activity (Cortical neurone [4]) was “inactive”, the Activity (Cortical neurone [5]) was “inactive” and the Activity (Mus musculus [6]) was “inactive”. For the same molecule, the Activity (Mus musculus [7]) was “inactive” and the Activity (Cortical neurone [8]) was “inactive”.

In the case of `N=c1sc2cc(OC(F)(F)F)ccc2n1CCn1cc(-c2ccc(N)cc2)nn1`, the Activity (Cortical neurone [1]) is reported as “inactive”, the Activity (Mus musculus [2]) is reported as “inactive” and the Activity (Cortical neurone [3]) is reported as “Active”. For the same molecule, the Activity (Cortical neurone [4]) was “inactive”, the Activity (Cortical neurone [5]) was “inactive” and the Activity (Mus musculus [6]) was “inactive”. The Activity (Mus musculus [7]) was “inactive” and the Activity (Cortical neurone [8]) was “inactive”.

`N=c1sc2cc(OC(F)(F)F)ccc2n1CCn1cc(-c2ccccc2Cl)nn1` was tested, and the Activity (Cortical neurone [1]) was “inactive”, the Activity (Mus musculus [2]) was “inactive” and the Activity (Cortical neurone [3]) was “Active”. For the same molecule, the Activity (Cortical neurone [4]) was “inactive”, the Activity (Cortical neurone [5]) was “inactive” and the Activity (Mus musculus [6]) was “inactive”. For the same molecule, the Activity (Mus musculus [7]) was “inactive” and the Activity (Cortical neurone [8]) was “inactive”.

In the case of `CCCCCc1ccc(-c2cn(CCn3c(=N)sc4cc(OC(F)(F)F)ccc43)nn2)cc1`, the Activity (Cortical neurone [1]) is reported as “inactive”, the Activity (Mus musculus [2]) is reported as “inactive” and the Activity (Cortical neurone [3]) is reported as “Active”. For the same molecule, the Activity (Cortical neurone [4]) was “inactive”, the Activity (Cortical neurone [5]) was “inactive” and the Activity (Mus musculus [6]) was “inactive”. The Activity (Mus musculus [7]) was “inactive” and the Activity (Cortical neurone [8]) was “inactive”.

`N=c1sc2cc(OC(F)(F)F)ccc2n1CCn1cc(-c2cccc(F)c2)nn1` was tested, and the Activity (Cortical neurone [1]) was “inactive”, the Activity (Mus musculus [2]) was “inactive” and the Activity (Cortical neurone [3]) was “Active”. The Activity (Cortical neurone [4]) was “inactive”, the Activity (Cortical neurone [5]) was “inactive” and the Activity (Mus musculus [6]) was “inactive”. For the same molecule, the Activity (Mus musculus [7]) was “inactive” and the Activity (Cortical neurone [8]) was “inactive”.

`N=c1sc2cc(OC(F)(F)F)ccc2n1CCn1cc(-c2ccsc2)nn1` was tested, and the Activity (Cortical neurone [1]) was “inactive”, the Activity (Mus musculus [2]) was “inactive” and the Activity (Cortical neurone [3]) was “Active”. The Activity (Cortical neurone [4]) was “inactive”, the Activity (Cortical neurone [5]) was “inactive” and the Activity (Mus musculus [6]) was “inactive”. For the same molecule, the Activity (Mus musculus [7]) was “inactive” and the Activity (Cortical neurone [8]) was “inactive”.

`CCCCc1ccc(-c2cn(CCn3c(=N)sc4cc(OC(F)(F)F)ccc43)nn2)cc1` was tested, and the Activity (Cortical neurone [1]) was “inactive”, the Activity (Mus musculus [2]) was “inactive” and the Activity (Cortical neurone [3]) was “Active”. The Activity (Cortical neurone [4]) was “inactive”, the Activity (Cortical neurone [5]) was “inactive” and the Activity (Mus musculus [6]) was “inactive”. For the same molecule, the Activity (Mus musculus [7]) was “inactive” and the Activity (Cortical neurone [8]) was “inactive”.

In the case of `N=c1sc2cc(OC(F)(F)F)ccc2n1CCn1cc(-c2ccccc2N)nn1`, the Activity (Cortical neurone [1]) is reported as “inactive”, the Activity (Mus musculus [2]) is reported as “inactive” and the Activity (Cortical neurone [3]) is reported as “Active”. The Activity (Cortical neurone [4]) was “Active”, the Activity (Cortical neurone [5]) was “inactive” and the Activity (Mus musculus [6]) was “inactive”. For the same molecule, the Activity (Mus musculus [7]) was “inactive” and the Activity (Cortical neurone [8]) was “inactive”.

For `Cc1ccc(-c2cn(CCn3c(=N)sc4cc(OC(F)(F)F)ccc43)nn2)cc1`, the Activity (Cortical neurone [1]) was “inactive”, the Activity (Mus musculus [2]) was “inactive” and the Activity (Cortical neurone [3]) was “Active”. The Activity (Cortical neurone [4]) was “inactive”, the Activity (Cortical neurone [5]) was “inactive” and the Activity (Mus musculus [6]) was “inactive”. The Activity (Mus musculus [7]) was “inactive” and the Activity (Cortical neurone [8]) was “inactive”.

With `CC(C)(C)c1ccc(-c2cn(CCn3c(=N)sc4cc(OC(F)(F)F)ccc43)nn2)cc1` the Activity (Cortical neurone [1]) was “inactive”, the Activity (Mus musculus [2]) was “inactive” and the Activity (Cortical neurone [3]) was “Active”. For the same molecule, the Activity (Cortical neurone [4]) was “inactive”, the Activity (Cortical neurone [5]) was “inactive” and the Activity (Mus musculus [6]) was “inactive”. The Activity (Mus musculus [7]) was “inactive” and the Activity (Cortical neurone [8]) was “inactive”.

In the case of `N=c1sc2cc(OC(F)(F)F)ccc2n1CCn1cc(-c2cccc(Cl)c2)nn1`, the Activity (Cortical neurone [1]) is reported as “inactive”, the Activity (Mus musculus [2]) is reported as “inactive” and the Activity (Cortical neurone [3]) is reported as “Active”. The Activity (Cortical neurone [4]) was “inactive”, the Activity (Cortical neurone [5]) was “inactive” and the Activity (Mus musculus [6]) was “inactive”. The Activity (Mus musculus [7]) was “inactive” and the Activity (Cortical neurone [8]) was “inactive”.

`CCOC(=O)c1cn(CCn2c(=N)sc3cc(OC(F)(F)F)ccc32)nn1` was tested, and the Activity (Cortical neurone [1]) was “inactive”, the Activity (Mus musculus [2]) was “inactive” and the Activity (Cortical neurone [3]) was “Active”. The Activity (Cortical neurone [4]) was “inactive”, the Activity (Cortical neurone [5]) was “inactive” and the Activity (Mus musculus [6]) was “inactive”. For the same molecule, the Activity (Mus musculus [7]) was “inactive” and the Activity (Cortical neurone [8]) was “inactive”.

`N=c1sc2cc(OC(F)(F)F)ccc2n1CCn1cc(-c2cc(F)c(F)c(F)c2)nn1` was tested, and the Activity (Cortical neurone [1]) was “inactive”, the Activity (Mus musculus [2]) was “inactive” and the Activity (Cortical neurone [3]) was “Active”. For the same molecule, the Activity (Cortical neurone [4]) was “inactive”, the Activity (Cortical neurone [5]) was “inactive” and the Activity (Mus musculus [6]) was “inactive”. The Activity (Mus musculus [7]) was “inactive” and the Activity (Cortical neurone [8]) was “inactive”.

For `CC(C)CCc1cn(CCn2c(=N)sc3cc(OC(F)(F)F)ccc32)nn1`, the Activity (Cortical neurone [1]) was “inactive”, the Activity (Mus musculus [2]) was “inactive” and the Activity (Cortical neurone [3]) was “Active”. The Activity (Cortical neurone [4]) was “inactive”, the Activity (Cortical neurone [5]) was “inactive” and the Activity (Mus musculus [6]) was “inactive”. The Activity (Mus musculus [7]) was “inactive” and the Activity (Cortical neurone [8]) was “inactive”.

For `N=c1sc2cc(OC(F)(F)F)ccc2n1CCn1cc(-c2cc(F)cc(F)c2)nn1`, the Activity (Cortical neurone [1]) was “inactive”, the Activity (Mus musculus [2]) was “inactive” and the Activity (Cortical neurone [3]) was “Active”. For the same molecule, the Activity (Cortical neurone [4]) was “inactive”, the Activity (Cortical neurone [5]) was “inactive” and the Activity (Mus musculus [6]) was “inactive”. The Activity (Mus musculus [7]) was “inactive” and the Activity (Cortical neurone [8]) was “inactive”.

`N=c1sc2cc(OC(F)(F)F)ccc2n1CCn1cc(-c2ccc(F)c(F)c2)nn1` was tested, and the Activity (Cortical neurone [1]) was “inactive”, the Activity (Mus musculus [2]) was “inactive” and the Activity (Cortical neurone [3]) was “Active”. For the same molecule, the Activity (Cortical neurone [4]) was “inactive”, the Activity (Cortical neurone [5]) was “inactive” and the Activity (Mus musculus [6]) was “inactive”. The Activity (Mus musculus [7]) was “inactive” and the Activity (Cortical neurone [8]) was “inactive”.

`CC(C)(C)c1cn(CCn2c(=N)sc3cc(OC(F)(F)F)ccc32)nn1` was tested, and the Activity (Cortical neurone [1]) was “inactive”, the Activity (Mus musculus [2]) was “inactive” and the Activity (Cortical neurone [3]) was “Active”. For the same molecule, the Activity (Cortical neurone [4]) was “inactive”, the Activity (Cortical neurone [5]) was “inactive” and the Activity (Mus musculus [6]) was “inactive”. The Activity (Mus musculus [7]) was “inactive” and the Activity (Cortical neurone [8]) was “inactive”.

`N=c1sc2cc(OC(F)(F)F)ccc2n1CCn1cc(Cc2ccccc2)nn1` was tested, and the Activity (Cortical neurone [1]) was “inactive”, the Activity (Mus musculus [2]) was “inactive” and the Activity (Cortical neurone [3]) was “Active”. For the same molecule, the Activity (Cortical neurone [4]) was “inactive”, the Activity (Cortical neurone [5]) was “inactive” and the Activity (Mus musculus [6]) was “inactive”. For the same molecule, the Activity (Mus musculus [7]) was “inactive” and the Activity (Cortical neurone [8]) was “inactive”.
